Source: ChEMBL document CHEMBL2390929, “New nitric oxide donating 1,2,4-triazole/oxime hybrids: synthesis, investigation of anti-inflammatory, ulceroginic liability and antiproliferative activities” (Bioorg Med Chem, 2013)

Experiments:
[1] = tested on: SN12C; assay: Cytotoxicity against human SN12C cells assessed as cell growth at 10^-5 M after 48 hrs by SRB assay; type: functional; settings: read-out: Activity
In short: (§1)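 NCI-60 one-dose screen across nine tumour subpanels. Each agent added once at 10^-5 M, cultures incubated 48 h. Endpoint is sulforhodamine B protein staining read spectrophotometrically. Output is percent growth of treated cells relative to untreated controls.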

[2] = tested on: OVCAR-8; assay: Cytotoxicity against human OVCAR8 cells assessed as cell growth at 10^-5 M after 48 hrs by SRB assay; type: functional; settings: OVCAR-8, 48 h, read-out: Activity
In short: (§2)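 NCI 60-cell-line primary one-dose screen across nine tumour subpanels. Compound added at a single concentration of 10^-5 M and cultures incubated 48 h. Endpoint was sulforhodamine B protein staining read spectrophotometrically, with growth expressed as percent of untreated control cells.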

[3] = tested on: CCRF-CEM; assay: Cytotoxicity against human CCRF-CEM cells assessed as cell growth at 10^-5 M after 48 hrs by SRB assay; type: functional; settings: read-out: Activity; in short: as §2
[4] = tested on: NCI-H23; assay: Cytotoxicity against human NCI-H23 cells assessed as cell growth at 10^-5 M after 48 hrs by SRB assay; type: functional; settings: NCI-H23, 48 h, read-out: Activity; in short: as §2
[5] = tested on: T47D; assay: Cytotoxicity against human T47D cells assessed as cell growth at 10^-5 M after 48 hrs by SRB assay; type: functional; settings: read-out: Activity; in short: as §1
[6] = tested on: RPMI-8226; assay: Cytotoxicity against human RPMI8226 cells assessed as cell growth at 10^-5 M after 48 hrs by SRB assay; type: functional; settings: RPMI-8226, 48 h, read-out: Activity; in short: as §2
[7] = tested on: NCI-H226; assay: Cytotoxicity against human NCI-H226 cells assessed as cell growth at 10^-5 M after 48 hrs by SRB assay; type: functional; settings: NCI-H226, 48 h, read-out: Activity; in short: as §2
[8] = Induction of nitric oxide release in phosphate buffer at pH 7.4 at 0.1 mM after 4 hrs by Griess method in presence of 0.5 mM of N-acetylcysteine; type: physicochemical; settings: pH 7.4, 4 h, 100 µM
In short: (§3)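 Compound in DMF diluted to final 10^-4 M in 1:1 50 mM phosphate buffer pH 7.4/MeOH with 5×10^-4 M N-acetylcysteine, 37 °C. Aliquot mixed with Griess reagent, 10 min at room temperature, A546 read. Nitrite quantified against sodium nitrite standards (10–80 nmol/mL); NO expressed as mol/mol. n = 4 reaction mixtures per compound.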

[9] = tested on: PC-3; assay: Cytotoxicity against human PC3 cells assessed as cell growth at 10^-5 M after 48 hrs by SRB assay; type: functional; settings: PC-3, 48 h, read-out: Activity; in short: as §2
[10] = tested on: MDA-MB-468; assay: Cytotoxicity against human MDA-MB-468 cells assessed as cell growth at 10^-5 M after 48 hrs by SRB assay; type: functional; settings: MDA-MB-468, 48 h, read-out: Activity; in short: as §2
[11] = tested on: LOX IMVI; assay: Cytotoxicity against human LOXIMVI cells assessed as cell growth at 10^-5 M after 48 hrs by SRB assay; type: functional; settings: read-out: Activity; in short: as §2
[12] = tested on: Malme-3M; assay: Cytotoxicity against human MALME-3M cells assessed as cell growth at 10^-5 M after 48 hrs by SRB assay; type: functional; settings: read-out: Activity; in short: as §2
[13] = tested on: HCT-116; assay: Cytotoxicity against human HCT116 cells assessed as cell growth at 10^-5 M after 48 hrs by SRB assay; type: functional; settings: HCT-116, 48 h, read-out: Activity; in short: as §2
[14] = tested on: MDA-MB-435; assay: Cytotoxicity against human MDA-MB-435 cells assessed as cell growth at 10^-5 M after 48 hrs by SRB assay; type: functional; settings: MDA-MB-435, 48 h, read-out: Activity; in short: as §2
[15] = tested on: HOP-62; assay: Cytotoxicity against human HOP62 cells assessed as cell growth at 10^-5 M after 48 hrs by SRB assay; type: functional; settings: HOP-62, 48 h, read-out: Activity; in short: as §2
[16] = tested on: HOP-92; assay: Cytotoxicity against human HOP92 cells assessed as cell growth at 10^-5 M after 48 hrs by SRB assay; type: functional; settings: HOP-92, 48 h, read-out: Activity; in short: as §2
[17] = tested on: NCI-H522; assay: Cytotoxicity against human NCI-H522 cells assessed as cell growth at 10^-5 M after 48 hrs by SRB assay; type: functional; settings: NCI-H522, 48 h, read-out: Activity; in short: as §2
[18] = tested on: NCI/ADR-RES; assay: Cytotoxicity against human NCI/ADR-RES cells assessed as cell growth at 10^-5 M after 48 hrs by SRB assay; type: functional; settings: read-out: Activity; in short: as §2
[19] = tested on: A498; assay: Cytotoxicity against human A498 cells assessed as cell growth at 10^-5 M after 48 hrs by SRB assay; type: functional; settings: A498, 48 h, read-out: Activity; in short: as §2
[20] = Induction of nitric oxide release in phosphate buffer at pH 7.4 at 0.1 mM after 1 hr by Griess method in presence of 0.5 mM of N-acetylcysteine; type: physicochemical; settings: pH 7.4, 1 h, 100 µM; in short: as §3
[21] = tested on: HCC 2998; assay: Cytotoxicity against human HCC2998 cells assessed as cell growth at 10^-5 M after 48 hrs by SRB assay; type: functional; settings: HCC 2998, 48 h, read-out: Activity; in short: as §2
[22] = tested on: SK-OV-3; assay: Cytotoxicity against human SKOV3 cells assessed as cell growth at 10^-5 M after 48 hrs by SRB assay; type: functional; settings: SK-OV-3, 48 h, read-out: Activity; in short: as §1
[23] = tested on: Rattus norvegicus; assay: Antiinflammatory activity in albino rat assessed as inhibition of carrageenan-induced paw edema at 0.28 mmol/kg, po after 2 hrs relative to control; type: functional
In short: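 Adult male albino rats (120–140 g), four per group, fasted 24 h with water allowed. Test agent suspended in 0.5% w/v aqueous CMC and given orally at 0.28 mmol/kg; controls received CMC alone. After 30 min, 0.1 mL fresh 1% carrageenan in saline was injected subplantar into the right hind paw and saline into the left. Paw thickness was measured by Vernier caliper; % inhibition = [(VR−VL)control − (VR−VL)treated]/(VR−VL)control ×100. Mean ± SEM, one-way ANOVA.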

[24] = tested on: HL-60(TB); assay: Cytotoxicity against human HL-60(TB) cells assessed as cell growth at 10^-5 M after 48 hrs by SRB assay; type: functional; settings: HL-60, 48 h, read-out: Activity
In short: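 NCI 60-cell-line one-dose screen: compound added to cultures at a single concentration of 10^-5 M, incubated 48 h. End point by sulforhodamine B protein staining, read spectrophotometrically. Value is percent growth of treated cells relative to untreated control cells.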

[25] = tested on: 786-0; assay: Cytotoxicity against human 786-0 cells assessed as cell growth at 10^-5 M after 48 hrs by SRB assay; type: functional; settings: 786-0, 48 h, read-out: Activity; in short: as §2
[26] = tested on: KM12; assay: Cytotoxicity against human KM12 cells assessed as cell growth at 10^-5 M after 48 hrs by SRB assay; type: functional; settings: KM12, 48 h, read-out: Activity; in short: as §2
[27] = tested on: U-251; assay: Cytotoxicity against human U251 cells assessed as cell growth at 10^-5 M after 48 hrs by SRB assay; type: functional; settings: U-251, 48 h, read-out: Activity; in short: as §1
[28] = tested on: HT-29; assay: Cytotoxicity against human HT-29 cells assessed as cell growth at 10^-5 M after 48 hrs by SRB assay; type: functional; settings: HT-29, 48 h, read-out: Activity; in short: as §2
[29] = Cytotoxicity against human EKVX cells assessed as cell growth at 10^-5 M after 48 hrs by SRB assay; type: functional; settings: read-out: Activity; in short: as §2

SMILES	growth at 10 µM [1] [%]	growth at 10 µM [2] [%]	growth at 10 µM [3] [%]	growth at 10 µM [4] [%]	growth at 10 µM [5] [%]	growth at 10 µM [6] [%]	growth at 10 µM [7] [%]	Activity [8] [mol/mol]	growth at 10 µM [9] [%]	growth at 10 µM [10] [%]	growth at 10 µM [11] [%]	growth at 10 µM [12] [%]	growth at 10 µM [13] [%]	growth at 10 µM [14] [%]	growth at 10 µM [15] [%]	growth at 10 µM [17] [%]	growth at 10 µM [18] [%]	growth at 10 µM [19] [%]	Activity [20] [mol/mol]	growth at 10 µM [21] [%]	further results
COc1ccc(-c2nnc(SC/C(=N/O)c3ccccc3)n2-c2ccccc2)cc1OC	94.5	90.7	84.4	98	90.1	69.4	94.9	0.19	91.6	107	90.3	93.7	92	109	99.2	88.8	93.2	94.2	0.15	114	growth at 10 µM [16]: 86.5%; growth at 10 µM [22]: 103%; inhibition in vivo at 280 µmol/kg [23]: 61%; growth at 10 µM [24]: 68.2%; growth at 10 µM [25]: 102%; growth at 10 µM [26]: 99.8%; growth at 10 µM [27]: 101%; growth at 10 µM [28]: 97.5%; growth at 10 µM [29]: 101%
CCn1c(SC/C(=N/O)c2ccccc2)nnc1-c1ccccc1	88.5	111	88.9	103	120	89.7	108	0.13	81.2	108	104	98.7	101	105	111	112	103	69.3	0.06	96.6	growth at 10 µM [16]: 62.5%; growth at 10 µM [22]: 89.7%; inhibition in vivo at 280 µmol/kg [23]: 69%; growth at 10 µM [24]: 103%; growth at 10 µM [25]: 105%; growth at 10 µM [26]: 110%; growth at 10 µM [27]: 102%; growth at 10 µM [28]: 104%; growth at 10 µM [29]: 90.6%
C=CCn1c(SC/C(=N\O)c2ccccc2)nnc1-c1ccc(OC)c(OC)c1	98.2	96.8	98.3	91.5	90.4	83.7	103	0.17	96.5	105	88.2	92.5	112	105	92.2	89	93	97.4	0.09	100	growth at 10 µM [16]: 81.9%; growth at 10 µM [22]: 110%; inhibition in vivo at 280 µmol/kg [23]: 57%; growth at 10 µM [24]: 72.3%; growth at 10 µM [25]: 119%; growth at 10 µM [26]: 106%; growth at 10 µM [27]: 94.2%; growth at 10 µM [28]: 93.5%; growth at 10 µM [29]: 101%
O/N=C(/CSc1nnc(-c2ccccc2)n1-c1ccccc1)c1ccccc1	99.7	93.2	91	103	98	85.6	95.6	0.13	82.8	93	104	100	92.3	97.5	109	98.5	100	49.5	0.06	121	growth at 10 µM [22]: 103%; inhibition in vivo at 280 µmol/kg [23]: 63%; growth at 10 µM [24]: 92.2%; growth at 10 µM [25]: 109%; growth at 10 µM [26]: 97.5%; growth at 10 µM [27]: 82.3%; growth at 10 µM [28]: 91.6%; growth at 10 µM [29]: 95.4%
CCn1c(SC/C(=N/O)c2ccccc2)nnc1-c1ccc(OC)c(OC)c1	99.5	104	98	102	99.6	101	97.6	0.24	101	111	93	94.8	108	116	85.9	89.4	103	92.3	0.06	104	growth at 10 µM [16]: 107%; growth at 10 µM [22]: 96.4%; inhibition in vivo at 280 µmol/kg [23]: 67%; growth at 10 µM [24]: 95.8%; growth at 10 µM [25]: 115%; growth at 10 µM [26]: 100%; growth at 10 µM [27]: 101%; growth at 10 µM [28]: 100%; growth at 10 µM [29]: 102%
COc1ccc(-c2nnc(SC/C(=N/O)c3ccccc3)n2-c2ccccc2)cc1	97.9	102	83.5	106	86	73.5	103	0.15	86.4	96.5	101	96.5	93.2	102	111	81.6	97.9	73.8	0.08	112	growth at 10 µM [16]: 101%; growth at 10 µM [22]: 111%; inhibition in vivo at 280 µmol/kg [23]: 63%; growth at 10 µM [24]: 95.9%; growth at 10 µM [25]: 93.3%; growth at 10 µM [26]: 112%; growth at 10 µM [27]: 98.6%; growth at 10 µM [28]: 95.1%; growth at 10 µM [29]: 102%
